Assay results: ChEMBL document CHEMBL2424622, “Development of amino-pyrimidine inhibitors of c-Jun N-terminal kinase (JNK): kinase profiling guided optimization of a 1,2,3-benzotriazole lead” (Bioorg Med Chem Lett, 2013)

Tests used:
[1] = molecular target: Death-associated protein kinase 3 (Homo sapiens, UniProt O43293); assay: Competitive binding affinity to DAPK3 (unknown origin) at 10 uM in presence of ATP relative to control
Outline: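 In vitro ATP-site competition binding assay across a diverse panel of 128 kinases, with each compound tested at a single concentration. Kinase binding is expressed relative to control.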

[2] = molecular target: c-Jun N-terminal kinase, JNK (Homo sapiens, UniProt P45983+P53779+P45984); assay: Inhibition of JNK in human SW1353 cells assessed as inhibition of TNFalpha-induced c-Jun phosphorylation incubated for 30 mins prior to TNFalpha induction measured after 20 mins; type: cell-based
Outline: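 SW1353 cells were stimulated with TNFa, and the read-out was inhibition of phosphorylation of the downstream substrate c-Jun. Values are the mean of at least three experiments.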

[3] = molecular target: Receptor-interacting serine/threonine-protein kinase 2 (Homo sapiens) (UniProt O43353); assay: Competitive binding affinity to RIPK2 (unknown origin) at 10 uM in presence of ATP relative to control
Outline: (§1)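 In vitro ATP-site competition binding assay across a diverse panel of 128 kinases, with compound tested at a single concentration. Kinase selectivity scores (S15) were calculated from the panel profiles.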

[4] = molecular target: 5'-AMP-activated protein kinase catalytic subunit alpha-1 (Homo sapiens) (UniProt Q13131); assay: Competitive binding affinity to AMPKalpha1 (unknown origin) at 10 uM in presence of ATP relative to control
[5] = molecular target: T1, Ephrin type-A receptor 6 (Homo sapiens) (UniProt Q9UF33); assay: Competitive binding affinity to EPHA6 (unknown origin) at 10 uM in presence of ATP relative to control
T1 sequence (whole entry): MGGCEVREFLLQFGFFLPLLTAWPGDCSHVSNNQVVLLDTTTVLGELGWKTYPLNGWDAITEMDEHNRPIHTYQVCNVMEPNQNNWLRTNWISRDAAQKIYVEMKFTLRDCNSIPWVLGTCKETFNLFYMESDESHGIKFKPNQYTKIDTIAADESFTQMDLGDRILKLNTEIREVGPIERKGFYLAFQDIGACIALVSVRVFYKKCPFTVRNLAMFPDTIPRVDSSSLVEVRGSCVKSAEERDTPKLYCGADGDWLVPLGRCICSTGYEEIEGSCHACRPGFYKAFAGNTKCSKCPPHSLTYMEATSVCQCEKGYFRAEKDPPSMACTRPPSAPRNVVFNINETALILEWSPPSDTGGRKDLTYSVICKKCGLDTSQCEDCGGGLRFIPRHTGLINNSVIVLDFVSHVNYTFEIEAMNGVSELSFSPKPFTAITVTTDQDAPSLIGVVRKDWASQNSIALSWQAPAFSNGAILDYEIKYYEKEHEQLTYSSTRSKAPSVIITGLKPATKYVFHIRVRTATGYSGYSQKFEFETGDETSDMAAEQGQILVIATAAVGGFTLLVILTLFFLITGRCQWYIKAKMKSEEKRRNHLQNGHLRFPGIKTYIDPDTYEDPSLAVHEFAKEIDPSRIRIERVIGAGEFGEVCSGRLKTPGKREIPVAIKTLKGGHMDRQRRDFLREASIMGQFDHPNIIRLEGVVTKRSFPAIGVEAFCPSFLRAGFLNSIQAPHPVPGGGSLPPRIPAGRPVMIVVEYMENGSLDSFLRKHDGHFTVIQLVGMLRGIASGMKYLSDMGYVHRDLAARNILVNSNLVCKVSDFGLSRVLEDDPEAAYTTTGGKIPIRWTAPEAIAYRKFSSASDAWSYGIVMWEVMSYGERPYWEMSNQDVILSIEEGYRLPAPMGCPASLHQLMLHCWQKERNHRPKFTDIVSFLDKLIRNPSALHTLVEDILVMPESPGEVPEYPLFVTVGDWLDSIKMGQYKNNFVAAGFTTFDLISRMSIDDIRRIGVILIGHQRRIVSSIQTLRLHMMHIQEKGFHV
Outline: (§2)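 In vitro ATP-site competition binding assay, part of profiling against a diverse panel of 128 kinases. Each compound was tested at a single concentration of 10 µM. Kinome selectivity was summarized as S15 selectivity scores.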

[6] = molecular target: Casein kinase I isoform gamma-1 (Homo sapiens) (UniProt Q9HCP0); assay: Competitive binding affinity to CSNK1G1 (unknown origin) at 10 uM in presence of ATP relative to control
[7] = molecular target: T2, Serine/threonine-protein kinase Nek2 (Homo sapiens) (UniProt P51955); assay: Competitive binding affinity to NEK2 (unknown origin) at 10 uM in presence of ATP relative to control; outline: as §1
T2 sequence (whole entry): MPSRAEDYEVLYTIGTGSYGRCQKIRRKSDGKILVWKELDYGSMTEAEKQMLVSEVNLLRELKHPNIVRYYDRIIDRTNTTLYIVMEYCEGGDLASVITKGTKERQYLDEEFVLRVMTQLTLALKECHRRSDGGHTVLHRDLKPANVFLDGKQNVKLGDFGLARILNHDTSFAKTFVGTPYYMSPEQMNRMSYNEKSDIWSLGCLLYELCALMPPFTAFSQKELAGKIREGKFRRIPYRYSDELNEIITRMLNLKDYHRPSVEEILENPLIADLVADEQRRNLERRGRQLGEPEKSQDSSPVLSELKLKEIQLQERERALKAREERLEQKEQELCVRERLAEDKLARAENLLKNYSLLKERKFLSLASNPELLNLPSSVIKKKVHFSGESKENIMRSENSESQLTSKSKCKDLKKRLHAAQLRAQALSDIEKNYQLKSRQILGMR

[8] = molecular target: Cyclin-dependent kinase 16 (Homo sapiens) (UniProt Q00536); assay: Competitive binding affinity to PCTK1 (unknown origin) at 10 uM in presence of ATP relative to control; outline: as §1
[9] = molecular target: Fibroblast growth factor receptor 2 (Homo sapiens) (UniProt P21802); assay: Competitive binding affinity to FGFR2 (unknown origin) at 10 uM in presence of ATP relative to control; outline: as §2
[10] = molecular target: Ephrin type-A receptor 7 (Homo sapiens) (UniProt Q15375); assay: Competitive binding affinity to EPHA7 (unknown origin) at 10 uM in presence of ATP relative to control; outline: as §2
[11] = system: Serine/threonine-protein kinase B-raf (Homo sapiens), P15056 [V600E]; assay: Competitive binding affinity to BRAF V600E mutant (unknown origin) at 10 uM in presence of ATP relative to control
[12] = molecular target: Leukocyte tyrosine kinase receptor (Homo sapiens) (UniProt P29376); assay: Competitive binding affinity to LTK (unknown origin) at 10 uM in presence of ATP relative to control; outline: as §2
[13] = molecular target: Mitogen-activated protein kinase kinase kinase 4 (Homo sapiens) (UniProt Q9Y6R4); assay: Competitive binding affinity to MAP3K4 (unknown origin) at 10 uM in presence of ATP relative to control; outline: as §2
[14] = molecular target: Fibroblast growth factor receptor 3 (Homo sapiens) (UniProt P22607); assay: Competitive binding affinity to FGFR3 (unknown origin) at 10 uM in presence of ATP relative to control; outline: as §2
Sequence of Fibroblast growth factor receptor 3 (Homo sapiens) (P22607 23-806 limits assumed): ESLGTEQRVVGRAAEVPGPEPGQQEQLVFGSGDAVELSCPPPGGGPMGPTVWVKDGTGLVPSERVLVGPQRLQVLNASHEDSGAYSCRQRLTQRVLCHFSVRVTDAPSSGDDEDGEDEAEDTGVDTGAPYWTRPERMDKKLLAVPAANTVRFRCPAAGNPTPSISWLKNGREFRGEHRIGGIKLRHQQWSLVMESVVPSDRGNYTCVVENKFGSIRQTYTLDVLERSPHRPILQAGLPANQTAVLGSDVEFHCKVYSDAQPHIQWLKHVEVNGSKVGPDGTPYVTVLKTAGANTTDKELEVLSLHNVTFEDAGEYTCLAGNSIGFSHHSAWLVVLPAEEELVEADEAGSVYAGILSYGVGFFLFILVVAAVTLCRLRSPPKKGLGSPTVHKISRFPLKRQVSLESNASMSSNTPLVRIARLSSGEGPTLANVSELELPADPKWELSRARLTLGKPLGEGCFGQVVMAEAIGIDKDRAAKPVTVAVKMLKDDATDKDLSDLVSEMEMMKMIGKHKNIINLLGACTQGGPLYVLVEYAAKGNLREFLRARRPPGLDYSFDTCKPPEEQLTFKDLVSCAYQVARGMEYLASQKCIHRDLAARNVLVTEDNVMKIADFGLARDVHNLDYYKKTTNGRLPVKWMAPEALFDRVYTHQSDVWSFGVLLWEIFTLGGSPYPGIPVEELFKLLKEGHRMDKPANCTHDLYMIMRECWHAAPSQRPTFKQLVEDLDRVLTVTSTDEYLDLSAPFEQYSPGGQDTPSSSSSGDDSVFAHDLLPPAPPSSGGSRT

Sequence of Receptor-interacting serine/threonine-protein kinase 2 (Homo sapiens) (O43353 whole entry): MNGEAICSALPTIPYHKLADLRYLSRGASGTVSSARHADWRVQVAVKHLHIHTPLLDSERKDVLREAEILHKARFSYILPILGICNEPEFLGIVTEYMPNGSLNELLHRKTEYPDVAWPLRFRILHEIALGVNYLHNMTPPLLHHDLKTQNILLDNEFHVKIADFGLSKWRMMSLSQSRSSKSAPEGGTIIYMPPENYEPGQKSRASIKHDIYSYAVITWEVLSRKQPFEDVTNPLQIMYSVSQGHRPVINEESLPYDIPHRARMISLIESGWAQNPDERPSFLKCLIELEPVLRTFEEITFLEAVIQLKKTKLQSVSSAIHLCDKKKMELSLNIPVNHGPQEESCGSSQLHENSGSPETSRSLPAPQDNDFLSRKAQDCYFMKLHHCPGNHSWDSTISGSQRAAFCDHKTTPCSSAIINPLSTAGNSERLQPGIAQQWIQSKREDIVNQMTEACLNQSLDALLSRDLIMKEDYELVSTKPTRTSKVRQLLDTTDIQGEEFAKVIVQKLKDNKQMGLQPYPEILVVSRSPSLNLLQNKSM
Sequence of Mitogen-activated protein kinase kinase kinase 4 (Homo sapiens) (Q9Y6R4 whole entry): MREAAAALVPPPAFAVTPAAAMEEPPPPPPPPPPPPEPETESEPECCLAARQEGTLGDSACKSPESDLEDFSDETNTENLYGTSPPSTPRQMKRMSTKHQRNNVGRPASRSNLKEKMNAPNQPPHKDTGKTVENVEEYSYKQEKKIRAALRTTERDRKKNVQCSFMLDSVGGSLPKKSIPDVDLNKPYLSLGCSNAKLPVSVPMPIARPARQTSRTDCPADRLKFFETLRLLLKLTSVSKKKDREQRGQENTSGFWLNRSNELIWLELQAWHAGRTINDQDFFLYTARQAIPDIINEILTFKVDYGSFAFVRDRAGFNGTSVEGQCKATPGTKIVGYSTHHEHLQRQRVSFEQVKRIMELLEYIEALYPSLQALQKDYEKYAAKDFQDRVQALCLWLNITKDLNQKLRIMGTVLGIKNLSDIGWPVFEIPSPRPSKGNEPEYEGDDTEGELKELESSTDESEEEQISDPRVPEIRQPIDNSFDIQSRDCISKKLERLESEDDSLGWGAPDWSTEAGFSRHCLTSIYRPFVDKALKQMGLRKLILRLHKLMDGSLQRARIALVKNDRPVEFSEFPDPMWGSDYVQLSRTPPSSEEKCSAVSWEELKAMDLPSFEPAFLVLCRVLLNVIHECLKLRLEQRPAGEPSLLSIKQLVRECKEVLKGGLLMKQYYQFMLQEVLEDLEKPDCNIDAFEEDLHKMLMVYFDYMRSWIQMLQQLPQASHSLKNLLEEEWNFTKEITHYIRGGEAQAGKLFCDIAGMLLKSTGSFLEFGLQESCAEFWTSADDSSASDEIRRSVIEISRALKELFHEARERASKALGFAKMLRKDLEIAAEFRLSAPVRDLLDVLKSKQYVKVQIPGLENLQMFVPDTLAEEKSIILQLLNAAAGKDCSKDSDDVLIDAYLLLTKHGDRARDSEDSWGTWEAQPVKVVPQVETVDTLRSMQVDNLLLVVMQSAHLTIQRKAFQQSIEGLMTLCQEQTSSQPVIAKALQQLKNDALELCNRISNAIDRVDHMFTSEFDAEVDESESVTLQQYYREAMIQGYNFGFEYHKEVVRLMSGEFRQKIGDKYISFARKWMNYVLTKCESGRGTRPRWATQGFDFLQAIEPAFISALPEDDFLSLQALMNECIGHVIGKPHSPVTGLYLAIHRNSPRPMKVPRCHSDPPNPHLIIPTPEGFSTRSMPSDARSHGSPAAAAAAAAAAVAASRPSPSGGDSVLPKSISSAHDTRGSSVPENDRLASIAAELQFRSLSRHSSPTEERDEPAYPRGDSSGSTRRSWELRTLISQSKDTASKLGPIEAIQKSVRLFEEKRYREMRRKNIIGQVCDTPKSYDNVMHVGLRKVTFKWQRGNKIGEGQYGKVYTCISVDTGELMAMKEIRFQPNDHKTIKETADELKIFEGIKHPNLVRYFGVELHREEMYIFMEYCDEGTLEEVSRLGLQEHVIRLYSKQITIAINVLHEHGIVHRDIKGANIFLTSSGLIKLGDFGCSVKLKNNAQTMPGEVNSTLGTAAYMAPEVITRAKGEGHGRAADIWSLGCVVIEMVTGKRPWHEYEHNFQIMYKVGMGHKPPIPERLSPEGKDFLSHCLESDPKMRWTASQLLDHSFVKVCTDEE
Sequence of Cyclin-dependent kinase 16 (Homo sapiens) (Q00536 whole entry): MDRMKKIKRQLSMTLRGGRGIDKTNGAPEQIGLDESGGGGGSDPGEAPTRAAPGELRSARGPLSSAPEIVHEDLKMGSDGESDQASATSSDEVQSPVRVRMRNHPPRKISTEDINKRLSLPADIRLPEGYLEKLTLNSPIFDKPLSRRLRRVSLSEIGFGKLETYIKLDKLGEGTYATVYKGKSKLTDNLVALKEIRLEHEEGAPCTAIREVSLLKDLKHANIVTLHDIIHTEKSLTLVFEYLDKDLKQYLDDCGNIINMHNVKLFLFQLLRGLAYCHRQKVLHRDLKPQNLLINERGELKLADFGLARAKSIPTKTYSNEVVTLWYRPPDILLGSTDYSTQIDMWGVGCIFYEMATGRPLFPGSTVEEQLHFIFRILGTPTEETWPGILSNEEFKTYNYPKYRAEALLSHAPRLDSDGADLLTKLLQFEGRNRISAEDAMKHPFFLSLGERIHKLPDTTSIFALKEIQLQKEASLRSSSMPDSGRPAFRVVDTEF
Sequence of Serine/threonine-protein kinase B-raf (Homo sapiens), P15056 [V600E] (P15056 whole entry V600E): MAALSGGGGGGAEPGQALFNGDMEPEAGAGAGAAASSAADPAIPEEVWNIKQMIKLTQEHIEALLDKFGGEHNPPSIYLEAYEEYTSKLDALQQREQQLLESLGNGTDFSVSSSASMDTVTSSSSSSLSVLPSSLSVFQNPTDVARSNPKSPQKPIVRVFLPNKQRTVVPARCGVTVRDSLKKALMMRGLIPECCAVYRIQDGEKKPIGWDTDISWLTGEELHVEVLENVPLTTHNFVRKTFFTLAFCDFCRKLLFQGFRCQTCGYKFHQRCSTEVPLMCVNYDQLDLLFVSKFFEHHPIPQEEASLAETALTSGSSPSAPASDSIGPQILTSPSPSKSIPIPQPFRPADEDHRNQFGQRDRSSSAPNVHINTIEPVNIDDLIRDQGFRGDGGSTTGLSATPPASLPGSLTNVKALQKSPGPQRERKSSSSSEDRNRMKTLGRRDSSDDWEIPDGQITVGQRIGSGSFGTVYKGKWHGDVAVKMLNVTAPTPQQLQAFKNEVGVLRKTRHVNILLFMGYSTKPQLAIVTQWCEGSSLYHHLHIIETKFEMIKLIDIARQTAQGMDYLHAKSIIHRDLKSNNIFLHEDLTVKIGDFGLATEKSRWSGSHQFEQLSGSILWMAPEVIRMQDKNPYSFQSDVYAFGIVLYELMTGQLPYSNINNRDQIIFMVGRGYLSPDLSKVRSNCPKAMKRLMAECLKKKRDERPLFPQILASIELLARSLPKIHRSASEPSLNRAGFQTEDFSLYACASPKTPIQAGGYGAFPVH
Sequence of 5'-AMP-activated protein kinase catalytic subunit alpha-1 (Homo sapiens) (Q13131 whole entry, looked up): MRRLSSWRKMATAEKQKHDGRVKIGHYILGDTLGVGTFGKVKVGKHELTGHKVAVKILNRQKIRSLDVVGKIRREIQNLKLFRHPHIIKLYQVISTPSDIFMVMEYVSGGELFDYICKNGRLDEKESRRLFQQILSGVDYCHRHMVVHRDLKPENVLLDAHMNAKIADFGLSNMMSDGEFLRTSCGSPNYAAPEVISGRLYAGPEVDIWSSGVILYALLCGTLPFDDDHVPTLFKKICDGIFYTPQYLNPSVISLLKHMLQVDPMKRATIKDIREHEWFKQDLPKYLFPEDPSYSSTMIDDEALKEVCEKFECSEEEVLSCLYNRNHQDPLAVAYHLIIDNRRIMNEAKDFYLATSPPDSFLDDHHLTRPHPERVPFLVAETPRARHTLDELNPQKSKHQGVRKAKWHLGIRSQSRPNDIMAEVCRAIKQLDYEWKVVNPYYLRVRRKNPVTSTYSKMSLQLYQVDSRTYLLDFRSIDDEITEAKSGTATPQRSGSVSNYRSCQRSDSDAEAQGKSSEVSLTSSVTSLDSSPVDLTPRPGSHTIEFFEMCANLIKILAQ

Compound	inhibition [1]	IC50 [2]	inhibition [3]	inhibition [4]	inhibition [5]	inhibition [6]	inhibition [7]	inhibition [8]	inhibition [9]	inhibition [10]	inhibition [11]	inhibition [12]	inhibition [13]	inhibition [14]
CS(=O)(=O)CCCOc1cccc2c1ccn2-c1ccnc(N[C@H]2CC[C@H](C(=O)N3CCC(O)CC3)CC2)n1	> 85%	1100 nM												
O[C@H]1CC[C@H](Nc2nccc(-n3ccc4ccccc43)n2)CC1	< 50%	2000 nM	< 50%	< 50%	< 50%	< 50%	< 50%	99%	< 50%	< 50%	< 50%	< 50%	< 50%	< 50%
N[C@H]1CC[C@H](Nc2nccc(-n3nnc4ccccc43)n2)CC1	95%	540 nM	< 50%	86%	< 50%	100%	< 50%	100%	< 50%	< 50%	< 50%	< 50%	84%	< 50%
O[C@H]1CC[C@H](Nc2nccc(-n3nnc4ccccc43)n2)CC1	93%	790 nM	66%	< 50%	< 50%	97%	< 50%	100%	< 50%	< 50%	< 50%	< 50%	< 50%	< 50%
O[C@H]1CC[C@H](Nc2nccc(-n3ncc4ccccc43)n2)CC1	< 50%	2700 nM	< 50%	< 50%	< 50%	< 50%	< 50%	99%	< 50%	< 50%	< 50%	< 50%	< 50%	< 50%
O=C([C@H]1CC[C@H](Nc2nccc(-n3nnc4ccccc43)n2)CC1)N1CCOCC1	64%	1800 nM	< 50%	< 50%	< 50%	75%	< 50%	91%	< 50%	< 50%	< 50%	< 50%	< 50%	< 50%
O[C@H]1CC[C@H](Nc2nccc(-c3n[nH]c4ccccc34)n2)CC1	96%	2300 nM	< 50%	92%	< 50%	92%	< 50%	100%	< 50%	95%	< 50%	100%	100%	74%
